Data from ChEMBL document CHEMBL4145607, “Tamarixetin Exhibits Anti-inflammatory Activity and Prevents Bacterial Sepsis by Increasing IL-10 Production” (J Nat Prod, 2018).
The source made the active and inactive calls. The rule behind the calls is not given here.

Legend:
[1] = molecular target: T1, Toll-like receptor 4 (Mus musculus) (UniProt Q9QUK6); experiment: Inhibition of LPS-induced TLR4 activation in C57BL/6 mouse BMDC assessed as reduction in Akt phosphorylation at 25 uM pretreated for 30 mins followed by LPS-challenge measured after 15 to 90 mins by Western blot analysis; assay type: cell-based
T1 sequence (whole entry): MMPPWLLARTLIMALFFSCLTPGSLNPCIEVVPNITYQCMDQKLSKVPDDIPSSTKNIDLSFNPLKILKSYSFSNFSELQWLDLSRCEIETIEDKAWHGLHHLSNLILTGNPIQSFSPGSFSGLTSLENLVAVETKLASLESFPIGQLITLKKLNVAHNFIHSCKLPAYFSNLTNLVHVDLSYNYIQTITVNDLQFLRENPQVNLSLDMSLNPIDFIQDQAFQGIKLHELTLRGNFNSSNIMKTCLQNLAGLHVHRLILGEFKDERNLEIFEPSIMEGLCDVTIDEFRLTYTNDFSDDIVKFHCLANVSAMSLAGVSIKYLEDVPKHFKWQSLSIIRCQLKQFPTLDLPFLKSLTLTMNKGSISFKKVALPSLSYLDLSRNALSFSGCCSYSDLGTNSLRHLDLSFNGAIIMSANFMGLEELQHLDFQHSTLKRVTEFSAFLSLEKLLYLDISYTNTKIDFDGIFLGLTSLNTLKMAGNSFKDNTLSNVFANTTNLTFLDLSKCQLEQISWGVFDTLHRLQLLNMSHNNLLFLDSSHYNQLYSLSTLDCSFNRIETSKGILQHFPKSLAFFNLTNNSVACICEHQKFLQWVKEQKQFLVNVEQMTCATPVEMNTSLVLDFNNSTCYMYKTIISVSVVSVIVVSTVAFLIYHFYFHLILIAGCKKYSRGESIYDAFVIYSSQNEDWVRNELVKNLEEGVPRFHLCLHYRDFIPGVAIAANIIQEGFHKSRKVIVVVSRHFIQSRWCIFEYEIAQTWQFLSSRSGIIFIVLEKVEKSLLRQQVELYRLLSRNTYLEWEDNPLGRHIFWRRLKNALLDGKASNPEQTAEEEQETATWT
Method in brief: (§1)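 BMDCs were pretreated 30 min with 25 μM compound, then stimulated with LPS 50 ng·mL−1 for the indicated times. Lysates (25 μg protein) were run on 10% SDS-PAGE and immunoblotted for phospho/total ERK, JNK, p38 and Akt, plus COX-2, IκBα and α-tubulin, with ECL detection. Representative of three experiments.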

BMDC [2] = experiment: Inhibition of LPS-induced immune response in C57BL/6 mouse BMDC assessed as increase in IL10 secretion at 25 uM treated 6 hrs post LPS-challenge measured after 30 mins by ELISA; assay type: functional, cell-based
Method in brief: (§2)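 Bone marrow DCs from 6-week-old female C57BL/6 mice, RBC-lysed, cultured in RPMI-1640/10% FBS with 10 ng/mL rmGM-CSF, 37 °C, 5% CO2. Cells given LPS 50 ng/mL for 6 h, then 25 μM compound added for 30, 60, 90 or 120 min. Supernatant TNF-α, IL-6, IL-10, IL-12p70 measured by sandwich ELISA. Mean ± SEM, compared with LPS-only DCs.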

Mus musculus [3] = experiment: Antiinflammatory activity in Balb/c mouse model of LPS-induced endotoxemia assessed as reduction in TNFalpha level in lungs at 1 mg/kg, ip pretreated for 1 hr followed by LPS-challenge measured after 12 hrs by ELISA; assay type: functional, organism-based
Method in brief: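 BALB/c mice got 1 mg·kg−1 i.p. 1 h before i.p. LPS 10 mg·kg−1. After 12 h, TNF-α and IL-6 in lung lysates were measured by sandwich ELISA. Means ± SEM.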

BMDC [4] = experiment: Inhibition of LPS-induced immune response in C57BL/6 mouse BMDC assessed as reduction in TNFalpha secretion at 25 uM treated 6 hrs post LPS-challenge measured after 60 to 120 mins by ELISA; assay type: functional, cell-based; method in brief: as §2
Mus musculus [5] = experiment: Antiinflammatory activity in Balb/c mouse model of LPS-induced endotoxemia assessed as reduction in infiltration of immune cells at 1 mg/kg, ip pretreated for 1 hr followed by LPS-challenge measured after 12 hrs by hematoxylin and eosin staining based microscopic analysis; assay type: functional, organism-based
Method in brief: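 Dosing was 1 mg·kg−1 i.p. 1 h before LPS 10 mg·kg−1 i.p. in BALB/c mice. At 12 h lungs were perfused and formalin-fixed, then paraffin-embedded. 5 μm sections were H&E-stained and imaged by microscope. Representative of three independent experiments.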

Mus musculus [6] = experiment: Antiinflammatory activity in Balb/c mouse model of LPS-induced endotoxemia assessed as reduction in serum TNFalpha level at 1 mg/kg, ip pretreated for 1 hr followed by LPS-challenge measured after 2 hrs by ELISA; assay type: functional, organism-based
Method in brief: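 BALB/c mice were dosed with 1 mg·kg−1 i.p. 1 h before LPS 10 mg·kg−1 i.p. Serum was taken 2 h later, and TNF-α, IL-6 and IL-10 were measured by sandwich ELISA. Means ± SEM.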

BMDC [7] = experiment: Inhibition of Escherichia coli DH5alpha infection-induced immune response in C57BL/6 mouse BMDC assessed as increase in IL10 secretion at 25 uM pretreated for 60 to 120 mins followed by Escherichia coli DH5alpha infection for 6 hrs by ELISA; assay type: functional, cell-based
Method in brief: (§3)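 C57BL/6 BMDCs received 25 μM compound and E. coli DH5α, 3 × 10^6 CFU·mL−1. Schedules were: compound 30 min before a 6 h infection; co-addition for 6 h; or compound for 30, 60, 90 or 120 min plus 6 h infection. Supernatant TNF-α, IL-6, IL-10 and IL-12p70 were measured by ELISA. At least three experiments in triplicate.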

BMDC [8] = experiment: Inhibition of Escherichia coli DH5alpha infection-induced immune response in C57BL/6 mouse BMDC assessed as reduction in IL-12p70 secretion at 25 uM pretreated for 60 to 120 mins followed by Escherichia coli DH5alpha infection for 6 hrs by ELISA; assay type: functional, cell-based; method in brief: as §3
Mus musculus [9] = experiment: Antiinflammatory activity in Balb/c mouse model of LPS-induced endotoxemia assessed as increase in IL10 producing B10 population in splenocyte at 1 mg/kg, ip pretreated for 1 hr followed by LPS-challenge measured after 12 hrs by flow cytometric analysis; assay type: functional, organism-based
BMDC [10] = experiment: Cytotoxicity against C57BL/6 mouse BMDC assessed as effect on cell viability up to 100 uM after 24 hrs by luminescence assay; assay type: cell-based
Method in brief: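 BMDCs came from C57BL/6 marrow cultured 7 days with 10 ng·mL−1 GM-CSF. Cells at 1 × 10^4 per well were incubated 24 h with 6.25–200 μM compound, with DMSO and H2O2 controls. Viability was read as ATP by luminescence. Means ± SEM.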

[11] = molecular target: T1, Toll-like receptor 4 (Mus musculus); experiment: Inhibition of LPS-induced TLR4 activation in C57BL/6 mouse BMDC assessed as reduction in COX2 expression at 25 uM pretreated for 30 mins followed by LPS-challenge measured after 15 to 90 mins by Western blot analysis; assay type: cell-based; method in brief: as §1
BMDC [12] = experiment: Inhibition of Escherichia coli DH5alpha infection-induced immune response in C57BL/6 mouse BMDC assessed as reduction in TNFalpha secretion at 25 uM pretreated for 30 mins followed by Escherichia coli DH5alpha infection for 6 hrs by ELISA; assay type: functional, cell-based; method in brief: as §3

With `COc1ccc(-c2oc3cc(O)cc(O)c3c(=O)c2O)cc1O` [TAMARIXETIN] the inhibition [1] was “Active”, the inhibition (BMDC [2]) was “Active” and the Activity (Mus musculus [3]) was “Active”. For the same molecule, the inhibition (BMDC [4]) was “inactive”, the Activity (Mus musculus [5]) was “Active” and the Activity (Mus musculus [6]) was “Active”. The inhibition (BMDC [7]) was “inactive”, the inhibition (BMDC [8]) was “inactive” and the Activity (Mus musculus [9]) was “Active”. The Activity (BMDC [10]) was “Non-Toxic”, the inhibition [11] was “Active” and the inhibition (BMDC [12]) was “Active”.
